≈ marks a conversion by molar mass, not a printed value.
Columns and labels:
Type in all cases: functional
Staphylococcus aureus [1] = test: Antimicrobial activity against Staphylococcus aureus ATCC 25923 by standard microdilution method
Method in brief: (§1)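 Broth microdilution per NCCLS guidelines, at least in duplicate, in cation-adjusted Mueller-Hinton broth (20 mg/L Ca2+, 10 mg/L Mg2+). Strains were grown first on nutrient agar. Inoculum of 5 × 10^5 cfu was set in 0.9% saline against a McFarland standard. Compounds were dissolved in DMSO and given as 2-fold serial dilutions, final 1–512 µg/mL, with at most 3.125% v/v DMSO. MIC is the lowest concentration showing no visible growth.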

Staphylococcus aureus [2] = test: Antimicrobial activity against TetK multidrug efflux pump possessing Staphylococcus aureus XU-212 by standard microdilution method; method in brief: as §1
Staphylococcus aureus [3] = test: Antimicrobial activity against epidemic methicillin-resistant Staphylococcus aureus 15 by standard microdilution method
Method in brief: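 Broth microdilution following NCCLS guidelines, at least in duplicate, against EMRSA-15 (mecA) precultured on nutrient agar. Medium was cation-adjusted Mueller-Hinton broth with 20 mg/L Ca2+ and 10 mg/L Mg2+. Inoculum was 5 × 10^5 cfu in 0.9% saline, set against a McFarland standard. Compounds were dissolved in DMSO (final ≤3.125% v/v) and tested at 1–512 µg/mL in 2-fold series. MIC was the lowest concentration with no visible growth.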

Staphylococcus aureus [4] = test: Antimicrobial activity against Staphylococcus aureus ATCC 6538
[5] = test system: Mycobacterium tuberculosis; test: Antimicrobial activity against Mycobacterium tuberculosis

Compound: CCCCC[C@H]1CCCCCCCCCC(=O)O[C@H]2[C@H](O)[C@@H](CO)O[C@@H](O[C@H]3[C@H](O1)O[C@H](C)[C@H](O)[C@@H]3O)[C@@H]2O[C@@H]1O[C@@H](C)[C@H](OC(=O)C(C)C)[C@@H](O[C@@H]2O[C@@H](C)[C@H](O)[C@@H](O)[C@H]2O)[C@H]1OC(=O)[C@@H](C)CC [TRICOLORIN B]
- MIC (Staphylococcus aureus [1]): 32 µg/mL (≈ 31.7 µM)
- MIC (Staphylococcus aureus [2]): 16 µg/mL (≈ 15.9 µM)
- MIC (Staphylococcus aureus [3]): 16 µg/mL (≈ 15.9 µM)
- MIC (Staphylococcus aureus [4]): 1 µg/mL (≈ 0.991 µM)
- MIC [5]: 16 µg/mL (≈ 15.9 µM)

Compound: CCCCC[C@H]1CCCCCCCCCC(=O)O[C@H]2[C@H](O)[C@@H](CO)O[C@@H](O[C@H]3[C@H](O1)O[C@H](C)[C@H](O)[C@@H]3O)[C@@H]2O[C@@H]1O[C@@H](C)[C@H](OC(=O)[C@H](C)[C@@H](C)O)[C@@H](O[C@@H]2O[C@@H](C)[C@H](O)[C@@H](O)[C@H]2O)[C@H]1OC(=O)[C@@H](C)CC [TRICOLORIN C]
- MIC (Staphylococcus aureus [1]): 32 µg/mL (≈ 30.8 µM)
- MIC (Staphylococcus aureus [2]): 16 µg/mL (≈ 15.4 µM)
- MIC (Staphylococcus aureus [3]): 32 µg/mL (≈ 30.8 µM)
- MIC (Staphylococcus aureus [4]): 1 µg/mL (≈ 0.962 µM)
- MIC [5]: 16 µg/mL (≈ 15.4 µM)

Compound: CCCCC[C@H]1CCCCCCCCCC(=O)OC[C@H]2O[C@@H](O[C@H]3[C@H](O1)O[C@H](C)[C@H](O)[C@@H]3O)[C@H](O[C@@H]1O[C@@H](C)[C@H](OC(=O)[C@@H](C)CC)[C@@H](O[C@@H]3O[C@@H](C)[C@H](O)[C@@H](O)[C@H]3O)[C@H]1OC(=O)[C@@H](C)CC)[C@@H](O)[C@@H]2O [TRICOLORIN D]
- MIC (Staphylococcus aureus [1]): 16 µg/mL (≈ 15.6 µM)
- MIC (Staphylococcus aureus [2]): 32 µg/mL (≈ 31.3 µM)
- MIC (Staphylococcus aureus [3]): 32 µg/mL (≈ 31.3 µM)
- MIC (Staphylococcus aureus [4]): 1 µg/mL (≈ 0.977 µM)
- MIC [5]: 16 µg/mL (≈ 15.6 µM)

Compound: CCCCC[C@H]1CCCCCCCCCC(=O)O[C@H]2[C@H](O)[C@@H](CO)O[C@@H](O[C@H]3[C@H](O1)O[C@H](C)[C@@H](O)[C@@H]3O)[C@@H]2O[C@@H]1O[C@@H](C)[C@H](OC(=O)[C@@H](C)CC)[C@@H](O[C@@H]2O[C@@H](C)[C@H](O)[C@@H](O)[C@H]2O)[C@H]1OC(=O)[C@@H](C)CC [TRICOLORIN E]
- MIC (Staphylococcus aureus [1]): 16 µg/mL (≈ 15.6 µM)
- MIC (Staphylococcus aureus [2]): 8 µg/mL (≈ 7.82 µM)
- MIC (Staphylococcus aureus [3]): 8 µg/mL (≈ 7.82 µM)
- MIC (Staphylococcus aureus [4]): 1 µg/mL (≈ 0.977 µM)
- MIC [5]: 16 µg/mL (≈ 15.6 µM)
